Active and inactive are the calls of the source. The calls are words filed in the database; no cut-off is given here.
Key:
Penicillium citrinum [1] = experiment: Compound was evaluated for antifungal activity against penicillium ctrinum R-3703 as diameter of inhibition zone at a concentration 1 ug/disk; assay type: functional
Outline: (§1)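 Disk-diffusion assay against the fungal strain named in the line. Inhibition-zone diameter was measured after 48 h incubation and is the mean of two samples. Scoring codes used: not effective, slightly effective, incomplete inhibition.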

Saccharomyces cerevisiae [2] = experiment: Compound was evaluated for antifungal activity against Saccharomyces cerevisiae IAM 4861 as diameter of inhibition zone at a concentration 10 ug/disk and showed incomplete inhibition; assay type: functional; outline: as §1
Fusarium solani [3] = experiment: Compound was evaluated for antifungal activity against Fusarium solani R-2800 as diameter of inhibition zone at a concentration 0.1 ug/disk; NE means not effective; assay type: functional, organism-based; outline: as §1
Saccharomyces cerevisiae [4] = experiment: Compound was evaluated for antifungal activity against Saccharomyces cerevisiae IAM 4861 as diameter of inhibition zone at a concentration 0.1 ug/disk; NE means not effective; assay type: functional, organism-based; outline: as §1
Penicillium citrinum [5] = experiment: Compound was evaluated for antifungal activity against penicillium ctrinum R-3703 as diameter of inhibition zone at a concentration 10 ug/disk; assay type: functional; outline: as §1
Fusarium solani [6] = experiment: Compound was evaluated for antifungal activity against Fusarium solani R-2800 as diameter of inhibition zone at a concentration 10 ug/disk; NE means not effective; assay type: functional, organism-based; outline: as §1
Aspergillus fumigatus [7] = experiment: Compound was evaluated for antifungal activity against Aspergillus fumigatum R-1301 as diameter of inhibition zone at a concentration 10 ug/disk; assay type: functional; outline: as §1
Fusarium solani [8] = experiment: Compound was evaluated for antifungal activity against Fusarium solani R-2800 as diameter of inhibition zone at a concentration 1 ug/disk; NE means not effective; assay type: functional, organism-based; outline: as §1
Candida albicans [9] = experiment: Compound was evaluated for antifungal activity against Candida albicans IFO 1594 as diameter of inhibition zone at a concentration 10 ug/disk; SE means slightly effective; assay type: functional, organism-based; outline: as §1
Aspergillus fumigatus [10] = experiment: Compound was evaluated for antifungal activity against Aspergillus fumigatum R-1301 as diameter of inhibition zone at a concentration 0.1 ug/disk; NE means not effective; assay type: functional, organism-based; outline: as §1
Candida albicans [11] = experiment: Compound was evaluated for antifungal activity against Candida albicans IFO 1594 as diameter of inhibition zone at a concentration 0.1 ug/disk; NE means not effective; assay type: functional, organism-based; outline: as §1
Saccharomyces cerevisiae [12] = experiment: Compound was evaluated for antifungal activity against Saccharomyces cerevisiae IAM 4861 as diameter of inhibition zone at a concentration 1 ug/disk and showed incomplete inhibition; assay type: functional; outline: as §1
Aspergillus fumigatus [13] = experiment: Compound was evaluated for antifungal activity against Aspergillus fumigatum R-1301 as diameter of inhibition zone at a concentration 1 ug/disk; assay type: functional; outline: as §1
Candida albicans [14] = experiment: Compound was evaluated for antifungal activity against Candida albicans IFO 1594 as diameter of inhibition zone at a concentration 1 ug/disk; NE means not effective; assay type: functional, organism-based; outline: as §1
Penicillium citrinum [15] = experiment: Compound was evaluated for antifungal activity against penicillium ctrinum R-3703 as diameter of inhibition zone at a concentration 0.1 ug/disk; NE means not effective; assay type: functional, organism-based; outline: as §1
Aspergillus fumigatus [16] = experiment: Compound was evaluated for antifungal activity against Aspergillus fumigatum R-1301 as diameter of inhibition zone at a concentration 1 ug/disk; NE means not effective; assay type: functional, organism-based; outline: as §1
Penicillium citrinum [17] = experiment: Compound was evaluated for antifungal activity against penicillium ctrinum R-3703 as diameter of inhibition zone at a concentration 1 ug/disk; SE means slightly effective; assay type: functional, organism-based; outline: as §1
Candida albicans [18] = experiment: Compound was evaluated for antifungal activity against Candida albicans IFO 1594 as diameter of inhibition zone at a concentration 1 ug/disk and showed incomplete inhibition; assay type: functional; outline: as §1
Candida albicans [19] = experiment: Compound was evaluated for antifungal activity against Candida albicans IFO 1594 as diameter of inhibition zone at a concentration 10 ug/disk and showed incomplete inhibition; assay type: functional; outline: as §1
Penicillium citrinum [20] = experiment: Compound was evaluated for antifungal activity against penicillium ctrinum R-3703 as diameter of inhibition zone at a concentration 1 ug/disk; NE means not effective; assay type: functional, organism-based; outline: as §1
Fusarium solani [21] = experiment: Compound was evaluated for antifungal activity against Fusarium solani R-2800 as diameter of inhibition zone at a concentration 10 ug/disk and showed incomplete inhibition; assay type: functional; outline: as §1
Fusarium solani [22] = experiment: Compound was evaluated for antifungal activity against Fusarium solani R-2800 as diameter of inhibition zone at a concentration 1 ug/disk and showed incomplete inhibition; assay type: functional; outline: as §1
Candida albicans [23] = experiment: Compound was evaluated for antifungal activity against Candida albicans IFO 1594 as diameter of inhibition zone at a concentration 10 ug/disk; NE means not effective; assay type: functional, organism-based; outline: as §1
Penicillium citrinum [24] = experiment: Compound was evaluated for antifungal activity against penicillium ctrinum R-3703 as diameter of inhibition zone at a concentration 10 ug/disk; NE means not effective; assay type: functional, organism-based; outline: as §1
Aspergillus fumigatus [25] = experiment: Compound was evaluated for antifungal activity against Aspergillus fumigatum R-1301 as diameter of inhibition zone at a concentration 10 ug/disk; NE means not effective; assay type: functional, organism-based; outline: as §1
Saccharomyces cerevisiae [26] = experiment: Compound was evaluated for antifungal activity against Saccharomyces cerevisiae IAM 4861 as diameter of inhibition zone at a concentration 1 ug/disk; NE means not effective; assay type: functional, organism-based; outline: as §1
Saccharomyces cerevisiae [27] = experiment: Compound was evaluated for antifungal activity against Saccharomyces cerevisiae IAM 4861 as diameter of inhibition zone at a concentration 10 ug/disk; SE means slightly effective; assay type: functional, organism-based; outline: as §1
Saccharomyces cerevisiae [28] = experiment: Compound was evaluated for antifungal activity against Saccharomyces cerevisiae IAM 4861 as diameter of inhibition zone at a concentration 1 ug/disk; SE means slightly effective; assay type: functional, organism-based; outline: as §1
Saccharomyces cerevisiae [29] = experiment: Compound was evaluated for antifungal activity against Saccharomyces cerevisiae IAM 4861 as diameter of inhibition zone at a concentration 10 ug/disk; NE means not effective; assay type: functional, organism-based; outline: as §1
Saccharomyces cerevisiae [30] = experiment: Compound was evaluated for antifungal activity against Saccharomyces cerevisiae IAM 4861 as diameter of inhibition zone at a concentration 10 ug/disk; assay type: functional, organism-based
Outline: (§2)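 Disk-diffusion assay against the listed yeast strains (C. albicans IFO 1594; S. cerevisiae IAM 4861). Inhibition-zone diameter read after 48 hr incubation, reported as the mean of two samples. Activity scored as not effective, slightly effective, or incomplete inhibition where applicable.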

Candida albicans [31] = experiment: Compound was evaluated for antifungal activity against Candida albicans IFO 1594 as diameter of inhibition zone at a concentration 10 ug/disk; assay type: functional, organism-based; outline: as §2
Penicillium citrinum [32] = experiment: Compound was evaluated for antifungal activity against penicillium ctrinum R-3703 as diameter of inhibition zone at a concentration 0.1 ug/disk; SE means slightly effective; assay type: functional, organism-based; outline: as §1

Row | Compound | Inhibition zone (Saccharomyces cerevisiae [2]) [mm] | Inhibition zone (Fusarium solani [3]) | Inhibition zone (Saccharomyces cerevisiae [4]) | Inhibition zone (Penicillium citrinum [5]) [mm] | Inhibition zone (Fusarium solani [6]) | Inhibition zone (Aspergillus fumigatus [7]) [mm] | Inhibition zone (Fusarium solani [8]) | Inhibition zone (Aspergillus fumigatus [10]) | Inhibition zone (Candida albicans [11]) | Inhibition zone (Saccharomyces cerevisiae [12]) [mm] | Inhibition zone (Aspergillus fumigatus [13]) [mm] | Inhibition zone (Candida albicans [14]) | Inhibition zone (Penicillium citrinum [15]) | Inhibition zone (Aspergillus fumigatus [16]) | Inhibition zone (Candida albicans [19]) [mm] | other results
1 | COC(=O)C=C(OC)/C(C)=C(\C=C\c1ccc(OC)c(OC)c1)OC | 18 | inactive | inactive | 33 | inactive | 12 | inactive | inactive | inactive | 12 | 8 | inactive | inactive | – | – | Inhibition zone (Penicillium citrinum [1]): 18 mm; Inhibition zone (Candida albicans [9]): Slightly effective
2 | COC(=O)/C=C(/OC)[C@H](C)[C@H](/C=C/c1ccccc1)OC [listing 1 of 2 here] | – | inactive | inactive | – | inactive | – | inactive | inactive | inactive | – | – | inactive | inactive | inactive | – | Inhibition zone (Penicillium citrinum [17]): Slightly effective
3 | COC(=O)\C=C(OC)/C(C)=C(\C=C\c1ccc2ccccc2c1)OC | 21 | inactive | inactive | 13 | – | 16 | – | inactive | inactive | 15 | 10 | – | inactive | – | 14 | Inhibition zone (Candida albicans [18]): 8 mm; Inhibition zone (Penicillium citrinum [20]): inactive; Inhibition zone (Fusarium solani [21]): 27 mm; Inhibition zone (Fusarium solani [22]): 19 mm
4 | COC(=O)\C=C(OC)/C(C)=C(\C=C\c1cccc2ccccc12)OC | – | inactive | inactive | – | inactive | – | inactive | inactive | inactive | – | – | inactive | inactive | inactive | – | Inhibition zone (Candida albicans [23]): inactive; Inhibition zone (Penicillium citrinum [24]): inactive; Inhibition zone (Aspergillus fumigatus [25]): inactive; Inhibition zone (Penicillium citrinum [20]): inactive; Inhibition zone (Saccharomyces cerevisiae [26]): inactive; Inhibition zone (Saccharomyces cerevisiae [27]): Slightly effective
5 | COC(=O)/C=C(/OC)[C@H](C)[C@H](/C=C/c1ccccc1)OC (racemic) [listing 1 of 2 here] | – | inactive | inactive | – | inactive | – | inactive | inactive | inactive | – | – | inactive | inactive | inactive | – | Inhibition zone (Saccharomyces cerevisiae [28]): Slightly effective; Inhibition zone (Penicillium citrinum [17]): Slightly effective
6 | COC(=O)/C=C(/OC)[C@@H](C)[C@H](/C=C/c1ccccc1)OC (racemic) | – | inactive | inactive | – | inactive | – | inactive | inactive | inactive | – | – | inactive | inactive | inactive | – | Inhibition zone (Candida albicans [23]): inactive; Inhibition zone (Penicillium citrinum [24]): inactive; Inhibition zone (Aspergillus fumigatus [25]): inactive; Inhibition zone (Saccharomyces cerevisiae [29]): inactive; Inhibition zone (Penicillium citrinum [20]): inactive; Inhibition zone (Saccharomyces cerevisiae [26]): inactive
7 | NYSTATIN | – | – | – | 10 | inactive | 16 | – | – | – | – | – | – | – | – | – | Inhibition zone (Saccharomyces cerevisiae [30]): 18 mm; Inhibition zone (Candida albicans [31]): 16 mm
8 | COC(=O)\C=C(OC)/C(C)=C(\C=C\c1ccccc1)OC | 46 | inactive | inactive | 42 | – | 36 | – | inactive | inactive | 30 | 17 | – | inactive | – | 32 | Inhibition zone (Candida albicans [18]): 27 mm; Inhibition zone (Penicillium citrinum [1]): 17 mm; Inhibition zone (Fusarium solani [21]): 30 mm; Inhibition zone (Fusarium solani [22]): 22 mm
9 | COC(=O)/C=C(/OC)[C@H](C)[C@H](/C=C/c1ccccc1)OC (racemic) [listing 2 of 2 here] | 39 | – | – | 26 | – | 23 | – | – | – | – | – | – | – | – | 14 | –
10 | COC(=O)/C=C(/OC)[C@H](C)[C@H](/C=C/c1ccccc1)OC [listing 2 of 2 here] | 43 | – | – | 28 | – | – | – | – | – | 25 | – | – | – | – | 20 | –
11 | COC(=O)\C=C(OC)/C(C)=C(\C=C\c1cccs1)OC | 49 | inactive | inactive | 40 | inactive | 29 | inactive | inactive | inactive | 31 | 20 | – | – | – | 32 | Inhibition zone (Candida albicans [18]): 16 mm; Inhibition zone (Penicillium citrinum [1]): 21 mm; Inhibition zone (Penicillium citrinum [32]): Slightly effective
